Results taken from ChEMBL document CHEMBL4373643, “Synthesis and biological evaluation of structurally diverse α-conformationally restricted chalcones and related analogues” (Medchemcomm, 2019).
pIC50: −log10 of the molar value.

How the values were obtained:
DU-145 = assay: Cytotoxicity against human DU145 cells assessed as reduction in cell viability incubated for 48 hrs by SRB assay; type: functional; details: DU-145, 48 h
Outline: (§1)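 Cells from ATCC, plated at 7000–8000 cells/well in DMEM with 5% FBS and 1% gentamicin and left 24 h at 37 °C, 5% CO2. Compounds from a 10 mg mL–1 DMSO stock were serially diluted and added for 48 h. Cells were fixed with TCA (10% final), stained with SRB, and the dye solubilized in 10 mM Tris. A540 was normalized to A630, and GI50 was taken as 50% reduction in net protein increase.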

HUVEC = assay: Cytotoxicity against HUVEC assessed as reduction in cell viability incubated for 48 hrs by SRB assay; type: cell-based; details: human
Outline: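 HUVECs were grown in M200 with VEGF kit supplements in collagen I coated flasks, then plated at 9000 cells/well and given 48 h to attach. Compounds were added as 10-fold serial dilutions in M200 with LSGS kit, 1% gentamicin and 1% amphotericin B. Growth was read by SRB assay, and GI50 was taken as the concentration inhibiting growth by 50%.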

NCI-H460 = assay: Cytotoxicity against human NCI-H460 cells assessed as reduction in cell viability incubated for 48 hrs by SRB assay; type: functional; details: NCI-H460, 48 h; outline: as §1
SK-OV-3 = assay: Cytotoxicity against human SKOV3 cells assessed as reduction in cell viability incubated for 48 hrs by SRB assay; type: functional; details: SK-OV-3, 48 h; outline: as §1
Tubulin = assay: Inhibition of tubulin polymerization (unknown origin) incubated for 10 mins by spectrophotometry; type: protein-complex assay, Homo sapiens
[1] = Selectivity index, ratio of GI50 for HUVEC to GI50 for human NCI-H460 cells; type: toxicity; details: HUVEC versus NCI-H460 cells, read-out: RatioGI50
Tubulin (Homo sapiens) = Tubulin (Homo sapiens) (UniProt P68371+Q9H4B7+P0DPH7+P68366+Q13509+Q71U36+P04350+Q3ZCM7+P07437+P68363+Q9BQE3+Q6PEY2+Q13885+Q9BVA1+Q9BUF5); assay: Inhibition of [3H]colchicine binding to tubulin (unknown origin) at 5 uM incubated for 10 mins by scintillation counting method relative to control; type: protein-complex assay
[2] = Selectivity index, ratio of GI50 for HUVEC to GI50 for human DU145 cells; type: toxicity; details: HUVEC versus DU145 cells, read-out: RatioGI50
[3] = Selectivity index, ratio of GI50 for HUVEC to GI50 for human SKOV3 cells; type: toxicity; details: HUVEC versus SKOV3 cells, read-out: RatioGI50

For `COc1ccc2c(c1O)CC/C(=C\c1cc(OC)c(OC)c(OC)c1)C2=O`, which GI50 (DU-145) is on record?
The GI50 was 5.49 µM.

And the Activity (HUVEC)?
Its Activity is “Toxic”.

And the GI50 (NCI-H460)?
The GI50 was 6.44 µM.

What about the GI50 (SK-OV-3) of the same compound?
Its GI50 is 6.29 µM.

And the pIC50 (Tubulin)?
Its pIC50 is < 4.70.

With `COc1cc(Cc2ccc3c(N)c(OC)ccc3c2O)cc(OC)c1OC` as the compound, how does the GI50 (DU-145) read?
Its GI50 is 49.7 µM.

What about the GI50 (NCI-H460) of the same compound?
The GI50 was 65.2 µM.

What about the GI50 (SK-OV-3) of the same compound?
Its GI50 is 16.4 µM.

For `COc1ccc2c(c1Br)CC[C@H]1[C@H](c3cc(OC)c(OC)c(OC)c3)[C@@H]21`, which GI50 (DU-145) is on record?
Its GI50 is 61.5 µM.

What about the GI50 (NCI-H460) of the same compound?
Its GI50 is 59.2 µM.

What about the GI50 (SK-OV-3) of the same compound?
Its GI50 is 108 µM.

What about the pIC50 (Tubulin) of the same compound?
Its pIC50 is < 4.70.

Which GI50 (DU-145) does the source give for `COc1ccc2c(c1C#N)CC/C(=C\c1cc(OC)c(OC)c(OC)c1)C2=O` here?
Its GI50 is 57.2 µM.

And the GI50 (NCI-H460)?
Its GI50 is 44.4 µM.

What about the GI50 (SK-OV-3) of the same compound?
Its GI50 is 33.3 µM.

What about the pIC50 (Tubulin) of the same compound?
Its pIC50 is < 4.70.

What does the source list for `COc1ccc2c(c1N)CCC/C(=C\c1cc(OC)c(OC)c(OC)c1)C2=O`?
GI50 (DU-145): 0.237 µM; selectivity ratio [1]: 100; inhibition (Tubulin (Homo sapiens)): 0.34%; Activity (HUVEC): Non-Toxic; GI50 (NCI-H460): 0.733 µM; GI50 (SK-OV-3): 0.936 µM; selectivity ratio [2]: 100; selectivity ratio [3]: 100; pIC50 (Tubulin): < 4.70

With `COc1cc(Cc2ccc3c(Br)c(OC)ccc3c2O)cc(OC)c1OC` as the compound, how does the GI50 (DU-145) read?
The GI50 was 6.17 µM.

What about the GI50 (NCI-H460) of the same compound?
Its GI50 is 5.92 µM.

And the GI50 (SK-OV-3)?
The GI50 was 18.3 µM.

With `COc1cc(Cc2ccc3c([N+](=O)[O-])c(OC)ccc3c2O)cc(OC)c1OC` as the compound, how does the GI50 (DU-145) read?
The GI50 was 18.6 µM.

What about the GI50 (NCI-H460) of the same compound?
The GI50 was 22.9 µM.

What about the GI50 (SK-OV-3) of the same compound?
The GI50 was 21 µM.

Which results are given for `COc1ccc2c(c1Br)CCC/C(=C\c1cc(OC)c(OC)c(OC)c1)C2=O`?
GI50 (DU-145): 9.91 µM; GI50 (NCI-H460): 4.44 µM; GI50 (SK-OV-3): 8.5 µM; pIC50 (Tubulin): < 4.70

For `COc1cc(/C=C2\CCCc3c(ccc(OC)c3[N+](=O)[O-])C2=O)cc(OC)c1OC`, which GI50 (DU-145) is on record?
Its GI50 is 5.94 µM.

And the GI50 (NCI-H460)?
Its GI50 is 5.96 µM.

What about the GI50 (SK-OV-3) of the same compound?
The GI50 was 16.1 µM.

And the pIC50 (Tubulin)?
The pIC50 was < 4.70.

With `COc1ccc2c(c1Br)CC/C(=C\c1cc(OC)c(OC)c(OC)c1)C2=O` as the compound, how does the GI50 (DU-145) read?
The GI50 was 27.6 µM.

What about the GI50 (NCI-H460) of the same compound?
Its GI50 is 22.6 µM.

What about the GI50 (SK-OV-3) of the same compound?
Its GI50 is 29.6 µM.

And the pIC50 (Tubulin)?
Its pIC50 is < 4.70.

What does the source list for `CC(=O)O[C@H]1C(=O)[C@@]2(C)[C@H]([C@H](OC(=O)c3ccccc3)[C@]3(O)C[C@H](OC(=O)[C@H](O)[C@@H](NC(=O)c4ccccc4)c4ccccc4)C(C)=C1C3(C)C)[C@]1(OC(C)=O)CO[C@@H]1C[C@@H]2O` [PACLITAXEL]?
GI50 (DU-145): 0.00152 µM; GI50 (NCI-H460): 0.00165 µM; GI50 (SK-OV-3): 0.00136 µM

What does the source list for `COc1ccc2c(c1)CC/C(=C\c1cc(OC)c(OC)c(OC)c1)C2=O`?
GI50 (DU-145): 22.6 µM; GI50 (NCI-H460): 22.4 µM; GI50 (SK-OV-3): 40.3 µM; pIC50 (Tubulin): < 4.70

Which results are given for `COc1cc(Cc2ccc3c(O)c(OC)ccc3c2O)cc(OC)c1OC`?
GI50 (DU-145): 23.4 µM; GI50 (NCI-H460): 24.4 µM; GI50 (SK-OV-3): 21.9 µM

For `COc1ccc2c(c1O)CCC(=C\c1cc(OC)c(OC)c(OC)c1)/C2=N\O`, which GI50 (DU-145) is on record?
Its GI50 is 23.9 µM.

And the GI50 (NCI-H460)?
Its GI50 is 22.8 µM.

What about the GI50 (SK-OV-3) of the same compound?
Its GI50 is 38.2 µM.

And the pIC50 (Tubulin)?
Its pIC50 is < 4.70.

For `COc1ccc2c(c1)CCC/C(=C\c1cc(OC)c(OC)c(OC)c1)C2=O`, which GI50 (DU-145) is on record?
Its GI50 is 9.71 µM.

What about the GI50 (NCI-H460) of the same compound?
Its GI50 is 6.57 µM.

What about the GI50 (SK-OV-3) of the same compound?
The GI50 was 12 µM.

What about the pIC50 (Tubulin) of the same compound?
The pIC50 was < 4.70.

For `COc1ccc2c(O)c(Cc3cc(OC)c(OC)c(OC)c3)ccc2c1`, which GI50 (DU-145) is on record?
The GI50 was 8.84 µM.

What about the Activity (HUVEC) of the same compound?
Its Activity is “Toxic”.

And the GI50 (NCI-H460)?
Its GI50 is 13.4 µM.

What about the GI50 (SK-OV-3) of the same compound?
Its GI50 is 7.5 µM.

What about the pIC50 (Tubulin) of the same compound?
Its pIC50 is 4.77.

With `COc1cccc2c1C(=O)c1c(O)c3c(c(O)c1C2=O)C[C@@](O)(C(=O)CO)C[C@@H]3O[C@H]1C[C@H](N)[C@H](O)[C@H](C)O1` [DOXORUBICIN] as the compound, how does the GI50 (DU-145) read?
Its GI50 is 0.108 µM.

What about the GI50 (NCI-H460) of the same compound?
Its GI50 is 0.0547 µM.

What about the GI50 (SK-OV-3) of the same compound?
The GI50 was 0.0875 µM.

What does the source list for `COc1ccc2c(c1Br)CCC(=C\c1cc(OC)c(OC)c(OC)c1)/C2=N\O`?
GI50 (DU-145): 50.1 µM; GI50 (NCI-H460): 47 µM; GI50 (SK-OV-3): 80.1 µM; pIC50 (Tubulin): < 4.70

Which results are given for `COc1cc(/C=C2\CCc3c(ccc(OC)c3[N+](=O)[O-])C2=O)cc(OC)c1OC`?
GI50 (DU-145): 37.6 µM; GI50 (NCI-H460): 36.3 µM; GI50 (SK-OV-3): 23.5 µM; pIC50 (Tubulin): < 4.70

Which GI50 (DU-145) does the source give for `COc1ccc2c(c1)CC[C@H]1[C@H](c3cc(OC)c(OC)c(OC)c3)[C@@H]21` here?
Its GI50 is 41.1 µM.

And the GI50 (NCI-H460)?
Its GI50 is 38.8 µM.

What about the GI50 (SK-OV-3) of the same compound?
The GI50 was 54.5 µM.

And the pIC50 (Tubulin)?
Its pIC50 is < 4.70.

For `COc1ccc2c(c1N)CC/C(=C\c1cc(OC)c(OC)c(OC)c1)C2=O`, which GI50 (DU-145) is on record?
The GI50 was 32.4 µM.

And the Activity (HUVEC)?
The Activity was “Toxic”.

What about the GI50 (NCI-H460) of the same compound?
The GI50 was 46.4 µM.

And the GI50 (SK-OV-3)?
Its GI50 is > 135 µM.

And the pIC50 (Tubulin)?
Its pIC50 is < 4.70.

With `COc1ccc2c(c1O)CCC/C(=C\c1cc(OC)c(OC)c(OC)c1)C2=O` as the compound, how does the GI50 (DU-145) read?
The GI50 was 0.456 µM.

What about the selectivity ratio [1] of the same compound?
Its selectivity ratio is 10.

What about the inhibition (Tubulin (Homo sapiens)) of the same compound?
Its inhibition is 14%.

What about the Activity (HUVEC) of the same compound?
Its Activity is “Non-Toxic”.

What about the GI50 (NCI-H460) of the same compound?
The GI50 was 0.635 µM.

And the GI50 (SK-OV-3)?
The GI50 was 0.941 µM.

What about the selectivity ratio [2] of the same compound?
Its selectivity ratio is 10.

What about the selectivity ratio [3] of the same compound?
The selectivity ratio was 10.

What about the pIC50 (Tubulin) of the same compound?
Its pIC50 is < 4.70.

Which GI50 (DU-145) does the source give for `COc1ccc(/C=C\c2cc(OC)c(OC)c(OC)c2)cc1O` [COMBRETASTATIN A4] here?
Its GI50 is 0.00602 µM.

What about the GI50 (NCI-H460) of the same compound?
Its GI50 is 0.005 µM.

And the GI50 (SK-OV-3)?
Its GI50 is 0.00506 µM.
